Results taken from PMC5691919 (ACS Chemical Neuroscience, 2017).
pEC50, pKi: −log10 of the molar value. Where “and” joins values, the source holds several entries; their conditions need not be identical. Identical values can stand only once. Entries after “also recorded” stand apart in the source; their conditions may differ.

What was measured:
[1] = molecular target: T1, rat DOR (C6-DOR) (Rattus norvegicus, UniProt P33533); assay: [3H]-diprenorphine competitive displacement binding, C6-DOR membranes
In short: (§1)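 Membranes came from C6 glioma cells stably expressing rat MOR or DOR, or CHO cells stably expressing human KOR. Membranes (20 μg protein) in 50 mM Tris-HCl pH 7.4 were incubated with 0.2 nM [³H]-diprenorphine and varying test compound concentrations for 1 h at room temperature, then filtered on GF/C. Nonspecific binding was defined with 10 μM naloxone. Ki came from logistic nonlinear regression; at least three assays in duplicate.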

[2] = molecular target: T1, rat DOR (C6-DOR); assay: Stimulation of [35S]-GTPγS binding, C6-DOR membranes; assay type: biochemical; conditions: for EC50 DOR: [35S]-GTPγS binding, mean (SEM); for EC50 DOR / % stimulation DOR: dns: does not stimulate; for % stimulation DOR: percent maximal stimulation relative to DPDPE at 10 μM
In short: (§2)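 Rat MOR or DOR (C6) and human KOR (CHO) membranes (10–20 μg protein) were incubated 1 h at 25 °C in 50 mM Tris-HCl, 100 mM NaCl, 5 mM MgCl₂, pH 7.4, with 0.1 nM [³⁵S]-GTPγS, 30 μM GDP and varying test compound concentrations, then filtered on GF/C. % stimulation was taken relative to 10 μM DAMGO (MOR), DPDPE (DOR) or U69,593 (KOR). EC50 came from nonlinear regression; at least three assays in duplicate.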

[3] = molecular target: T2, human KOR (CHO-KOR) (Homo sapiens, UniProt P41145); assay: [3H]-diprenorphine competitive displacement binding, CHO-KOR membranes
In short: as §1

[4] = molecular target: T3, rat MOR (C6-MOR) (Rattus norvegicus, UniProt P33535); assay: Stimulation of [35S]-GTPγS binding, C6-MOR membranes; assay type: biochemical; conditions: for % stimulation MOR: percent maximal stimulation relative to DAMGO at 10 μM; for Emax: read-out: % stimulation MOR
In short: as §2

[5] = molecular target: T2, human KOR (CHO-KOR); assay: Stimulation of [35S]-GTPγS binding, CHO-KOR membranes; assay type: biochemical; conditions: for EC50 KOR: [35S]-GTPγS binding, mean (SEM); for EC50 KOR / % stimulation KOR: dns: does not stimulate; for % stimulation KOR: percent maximal stimulation relative to U69,593 at 10 μM
In short: as §2

[6] = molecular target: T3, rat MOR (C6-MOR); assay: [3H]-diprenorphine competitive displacement binding, C6-MOR membranes
In short: as §1

[7] = displacement of [3H]-diprenorphine, mean (SEM), n = 3

Structure (SMILES) | pKi [1] | EC50 DOR [2] | % stimulation DOR [2] | pKi [3] | pEC50 [4] | % stimulation MOR ([4]; dns: does not stimulate) | EC50 KOR [5] | % stimulation KOR [5] | Binding, Ki MOR [6, 7] | Binding, Ki KOR [3, 7] | pEC50 [5] | pKi [6] | pEC50 [2] | Emax [4] [%] | EC50 MOR ([4]; [35S]-GTPγS binding, mean (SEM), dns: does not stimulate)
COc1cccc2c1CC(Cc1ccc3c(c1)[C@H](NC(=O)[C@@H](N)Cc1c(C)cc(O)cc1C)CCN3)C2 (stereo partly drawn) [Compound 8a] | 8.64 | dns^d | dns^d | 7.17 | 8.72 | 48 (2.9) % | dns^d | low affinity KOR antagonists; also recorded: dns^d | – | – | – | – | – | – | –
Cc1cc(O)cc(C)c1C[C@H](N)C(=O)N[C@@H]1CCNc2ccc(CC3Cc4cccc(O)c4C3)cc21 (stereo partly drawn) [Compound 8c] | – | dns^d | no stimulation at DOR; also recorded: dns^d | 9.11 | – | 66 (3.3) % | – | 92% and 92 (3.6) % | subnanomolar binding affinity | subnanomolar binding affinity | 7.60 | – | – | – | –
COc1ccc(Cc2ccc3c(c2)[C@H](NC(=O)[C@@H](N)Cc2c(C)cc(O)cc2C)CCN3)cc1 [Compound 4c] | 7.82 | dns^d | did not stimulate GTPγS binding; also recorded: eliminating stimulation; also recorded: dns^d | 7.00 | 8.03 | 55 (3.4) % | dns^d | displayed no agonist effect; also recorded: eliminating stimulation; also recorded: dns^d | – | – | – | 9.54 | – | – | –
Cc1cc(O)cc(C)c1C[C@H](N)C(=O)N[C@@H]1CCNc2ccc(Cc3cccc(O)c3)cc21 [Compound 4e] | 8.85 | – | 67% and 67 (1.6) % | 7.80 | 8.32 | – | – | – | – | – | 6.64 | 9.72 | 6.85 | 96 | –
COc1ccccc1Cc1ccc2c(c1)[C@H](NC(=O)[C@@H](N)Cc1c(C)cc(O)cc1C)CCN2 [Compound 4a] | 8.19 | – | 16 (2.2) % | 7.27 | 8.05 | – | – | – | – | – | 6.00 | 9.47 | 6.89 | 91 | –
COc1ccc2c(c1)CC(Cc1ccc3c(c1)[C@H](NC(=O)[C@@H](N)Cc1c(C)cc(O)cc1C)CCN3)C2 (stereo partly drawn) [Compound 8b] | – | dns^d | dns^d | 7.48 | 8.10 | 22 (3.7) % | dns | low affinity KOR antagonists and dns | – | – | – | 10.10 | – | – | –
Cc1cc(O)cc(C)c1C[C@H](N)C(=O)N[C@@H]1CCNc2ccc(Cc3ccc(O)cc3)cc21 [Compound 4f] | 6.89 | dns^d | did not stimulate GTPγS binding; also recorded: dns^d | 6.38 | – | no stimulation of GTP binding and dns | dns^d | displayed no agonist effect; also recorded: dns^d | – | – | – | 8.77 | – | – | dns
Cc1cc(O)cc(C)c1C[C@H](N)C(=O)N[C@@H]1CCNc2ccc(Cc3ccccc3O)cc21 [Compound 4d] | 8.25 | – | – | 8.24 | 8.01 | – | – | 67% and 67 (3.5) % | – | – | 6.57 | 9.59 | 5.82 | 89 | –
Cc1cc(O)cc(C)c1C[C@H](N)C(=O)N[C@@H]1CCNc2ccc(CC3Cc4ccc(O)cc4C3)cc21 (stereo partly drawn) [Compound 8d] | 7.82 | dns | dns | 7.39 | 8.15 | 16 (2.4) % | dns | low affinity KOR antagonists and dns | – | – | – | 9.09 | – | – | –
COc1cccc(Cc2ccc3c(c2)[C@H](NC(=O)[C@@H](N)Cc2c(C)cc(O)cc2C)CCN3)c1 [Compound 4b] | 8.27 | – | 10 (2.6) % | 7.57 | 8.36 | – | dns^d | displayed no agonist effect; also recorded: dns^d | – | – | – | 9.96 | 6.64 | 99 | –
